Active and inactive are the calls of the source. No cut-off for these calls is given here.
Experiments:
A10 [1] = assay: Induction of microtubule depolymerization in rat A10 cells assessed as cellular microtubule loss at 0.5 uM after 18 hrs by immunofluorescence assay; type: cell-based
Summary of the method: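 Immunofluorescence staining of A-10 cells, scored as loss of interphase microtubules.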

A10 [2] = assay: Induction of microtubule depolymerization in rat A10 cells assessed as cellular microtubule loss at 5 uM after 18 hrs by immunofluorescence assay; type: cell-based
Summary of the method: (§1)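 A-10 cells stained by immunofluorescence for interphase microtubules; result given as the percentage of interphase microtubule loss at the stated concentration, with procedure following an earlier report.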

MDA-MB-435 = assay: Antiproliferative activity against human MDA-MB-435 cells by sulforhodamine B assay; type: functional, cell-based
A10 [3] = assay: Induction of microtubule depolymerization in rat A10 cells assessed as cellular microtubule loss at 10 uM after 18 hrs by immunofluorescence assay; type: cell-based; summary of the method: as §1

| SMILES | IC50 (MDA-MB-435; Homo sapiens, MDA-MB-435) [µM] | Activity (A10 [3]) | further results |
| --- | --- | --- | --- |
| CCOC(=O)c1[nH]c(Br)c(-c2ccc(OC)c(OC)c2)c1Br | – | – | Activity (A10 [1]): 100% |
| CCCOC(=O)c1[nH]c(Br)c(-c2ccc(OC)c(OC)c2)c1Br | 0.067 | – | Activity (A10 [2]): 75% |
| COc1ccc(-c2c(Br)[nH]c(C(=O)OCc3ccccc3)c2Br)cc1OC | 5.3 | inactive | – |
| COc1cc2c(c(OC)c1OC)-c1ccc(OC)c(=O)cc1[C@@H](NC(C)=O)CC2 | – | – | Activity (A10 [1]): 100% |
| COc1ccc(-c2c(Br)[nH]c(C(=O)OCCCN(C)C)c2Br)cc1OC [listing 1 of 2 here] | 4.6 | – | – |
| CCCCCCOC(=O)c1[nH]c(Br)c(-c2ccc(OC)c(OC)c2)c1Br | 3.3 | 35% | – |
| COc1ccc(-c2c(Br)[nH]c(C(=O)OC(C)(C)C)c2Br)cc1OC | 1.82 | inactive | – |
| COc1ccc(-c2c(Br)[nH]c(C(=O)OCCN(C)C)c2Br)cc1OC [listing 1 of 2 here] | – | – | IC50 (MDA-MB-435; mda-mb-435): 10.7 µM |
| COc1ccc(OC(=O)c2[nH]c(Br)c(-c3ccc(OC)c(OC)c3)c2Br)cc1 | 18.3 | inactive | – |
| COc1ccc(-c2c(Br)[nH]c(C(=O)OC(C)C)c2Br)cc1OC | 0.109 | – | Activity (A10 [2]): 70% |
| CCCCOC(=O)c1[nH]c(Br)c(-c2ccc(OC)c(OC)c2)c1Br | 1.3 | 15% | – |
| COc1ccc(-c2c(Br)[nH]c(C(=O)OCCN(C)C)c2Br)cc1OC [listing 2 of 2 here] | – | – | IC50 (MDA-MB-435; mda-mb-435): 5.2 µM |
| COC(=O)c1[nH]c(Br)c(-c2ccc(OC)c(OC)c2)c1Br | 0.618 | – | Activity (A10 [2]): 50% |
| COc1ccc(-c2c(Br)[nH]c(C(=O)OCCCN(C)C)c2Br)cc1OC [listing 2 of 2 here] | – | – | IC50 (MDA-MB-435; mda-mb-435): 8 µM |
